Screening data: PubChem BioAssay, Broad Institute
IDH1 mut inh = inhibitors of human IDH1 R132H; AID 624101; inhibition, % at 10 µM; actives 0.18% (n = 70,000); IDH1 R132H reductase, diaphorase/resazurin fluorescence, 60 min; in the data active = inhibition above about 34%; inconclusive = no clear call, values can overlap the other calls; inactive = below about 11%;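 note: 0% = DMSO and 100% = no enzyme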
Target sequence (O75874 whole entry R132H): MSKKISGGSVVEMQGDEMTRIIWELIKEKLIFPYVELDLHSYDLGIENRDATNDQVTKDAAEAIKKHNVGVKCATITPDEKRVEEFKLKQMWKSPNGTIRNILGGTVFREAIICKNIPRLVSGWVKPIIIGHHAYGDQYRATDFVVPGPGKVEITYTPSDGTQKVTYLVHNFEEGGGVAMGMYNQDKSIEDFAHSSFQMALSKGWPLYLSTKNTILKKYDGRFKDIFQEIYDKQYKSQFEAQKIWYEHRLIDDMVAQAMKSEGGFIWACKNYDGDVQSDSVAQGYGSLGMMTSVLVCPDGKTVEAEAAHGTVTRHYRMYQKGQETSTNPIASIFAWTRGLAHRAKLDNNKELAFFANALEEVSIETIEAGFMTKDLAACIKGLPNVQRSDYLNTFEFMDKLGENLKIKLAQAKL
T cruzi growth-1 = blocks T. cruzi growth in NIH3T3 culture; T. cruzi beta-gal in NIH3T3, GalScreen luminescence, 90 h; inhibition, % at 8.34 µM; actives 5.9% (n = 77,000);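 active = mean inhibition above about 93%, with at least 55% of replicates each passing it, limit read from the data, passing the limit was not always enough; inconclusive = only one of those two conditions holds; inactive = neither condition holds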
KDM4C inh = blocks human GASC-1 (KDM4C) demethylase activity; Q9H3R0; GST-KDM4C 2-372, H3K9me3 peptide, LANCE TR-FRET; inhibition, % at 12.5 µM; actives 0.15% (n = 96,000); AID 720574;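 active = mean replicate inhibition above about 25%, with at least 55% of replicates also reaching it, limit read from the data, passing the limit was not always enough; inconclusive = only one of those two conditions met; inactive = neither condition met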
Target sequence (Q9H3R0 2-372 limits assumed): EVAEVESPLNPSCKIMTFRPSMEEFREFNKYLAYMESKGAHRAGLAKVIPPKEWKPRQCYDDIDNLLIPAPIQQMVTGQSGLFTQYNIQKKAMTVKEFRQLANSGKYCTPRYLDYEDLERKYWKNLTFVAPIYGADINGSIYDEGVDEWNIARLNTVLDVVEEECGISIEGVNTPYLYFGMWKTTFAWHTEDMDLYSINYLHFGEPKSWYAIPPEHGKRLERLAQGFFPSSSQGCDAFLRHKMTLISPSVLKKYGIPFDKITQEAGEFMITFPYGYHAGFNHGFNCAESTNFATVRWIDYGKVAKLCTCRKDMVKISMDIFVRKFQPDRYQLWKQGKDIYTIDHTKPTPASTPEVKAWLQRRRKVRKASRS
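Material: GST-tagged GASC-1 (JMJD2C) catalytic fragment, aa 2-372. Input: enzyme final amount 10 nM. Medium: HEPES buffer, pH 7.5, plus ascorbate. Reagent: H3K9me3 peptide substrate, Fe(II), 2-oxoglutarate. Doses: single dose. Times: reaction 30 min RT, detection step 1 h RT. Measured by: LANCE TR-FRET. Evaluation: Fall in 671/618 emission ratio as inhibition.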
T cruzi growth-2 = Trypanosoma cruzi proliferation inhibition. actives 72% (n = 5,600). shares compounds with T cruzi growth-1. inhibition, % at 8.35 µM. T. cruzi beta-gal in NIH3T3, GalScreen luminescence, 90 h;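 active = mean replicate inhibition above about 95% and at least 55% of replicates individually reaching it, limit read from the data; inconclusive = only one of the two criteria is met; inactive = neither criterion is met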
T cruzi growth-3 = blocks T. cruzi growth in NIH3T3 host cells; shares compounds with T cruzi growth-1; T. cruzi beta-gal in NIH3T3, GalScreen luminescence, 90 h; inhibition, % at 2.09 µM; actives 21% (n = 5,600);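 active = mean inhibition above about 95%, with at least 55% of replicates also reaching it, limit read from the data; inconclusive = meets just one of the two conditions; inactive = meets neither condition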;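 note: plate controls were neutral control median for no effect and positive control median for full effect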
3T3 cytotox = NIH/3T3 (mouse) viability loss; shares compounds with T cruzi growth-1; cytotoxicity (signal decrease), % at 8.35 µM; actives 14% (n = 5,600); NIH/3T3 viability, CellTiter-Glo ATP luminescence, 90 h;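 active = mean signal decrease across replicates above about 35% based on untreated-well scatter, with enough replicates individually passing, limit read from the data; inconclusive = no rule stated though some were filed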;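 note: 0% = median of neutral control wells and 100% = median of positive control wells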
3T3 cytotox 2 = cytotoxicity in mouse NIH/3T3 fibroblasts | shares compounds with T cruzi growth-1 | NIH/3T3 viability, CellTiter-Glo ATP luminescence, 90 h | inhibition, % at 24.9 µM | actives 56% (n = 5,600) | AID 651744;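 active = mean loss of cell viability signal at or above a set limit, and enough replicates individually reaching it; inconclusive = meets only the mean limit or only the replicate share; inactive = meets neither condition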;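 note: 0% = median of neutral control wells and 100% = median of positive control wells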
* marks the source's active call; other numbers are inactive results; ? = inconclusive; · = no result shown. The entries come from a sample that favours hits as a whole.

SMILES | IDH1 mut inh | T cruzi growth-1 | KDM4C inh | T cruzi growth-2 | T cruzi growth-3 | 3T3 cytotox | 3T3 cytotox 2
OC[C@H]1[C@@H](c2ccc(C#CC3(O)CCCC3)cc2)[C@@H]2CN(Cc3cncnc3)CCCCN12 | · | 21.5 | -0.5 | · | · | · | ·
CC(C)CC#Cc1ccc2c(c1)O[C@@H](CN(C)C(=O)C1CCCCC1)[C@@H](C)CN([C@H](C)CO)S2(=O)=O | · | 114.5* | -0.6 | 95.7* | 116.1* | 1.5 | 104.7*
Cc1cccc(-c2ccc([C@@H]3[C@H]4CN(C(=O)NC(C)C)CCCCN4[C@H]3CO)cc2)c1 | · | 91.3 | -0.7 | · | · | · | ·
C/C=C/c1ccc2c(c1)O[C@@H](CN(C)C(=O)c1ccccc1)[C@@H](C)CN([C@H](C)CO)S2(=O)=O | -4.8 | · | -1.5 | · | · | · | ·
Cc1cc(NC(=O)CN(c2ccc(Cl)c(C(F)(F)F)c2)S(C)(=O)=O)ccc1Br | -0.3 | · | · | · | · | · | ·
O=C(CC1NCCNC1=O)Nc1ccccc1Cl (configuration not stated) | -0.1 | · | · | · | · | · | ·
CCNC(=O)[C@H]1[C@H](CO)[C@H]2Cn3c(ccc(C4=CCCCC4)c3=O)[C@@H]1N2Cc1cocn1 | · | ? | 5.7 | 1.2 | -15.5 | -14.1 | -17.3
CCOC(=O)c1ccccc1NC(=O)C(C)Oc1ccc2c(C)cc(=O)oc2c1 (configuration not stated) | 1.2 | · | · | · | · | · | ·
C[C@@H]1CN([C@@H](C)CO)S(=O)(=O)c2ccc(-c3ccccc3F)cc2O[C@@H]1CN(C)Cc1ccncc1 | 7.6 | 100.3* | 4.0 | ? | 83.4 | 29.0 | 46.8*
CNC[C@H]1Oc2cc(C#CCC3CCCC3)ccc2S(=O)(=O)N([C@H](C)CO)C[C@@H]1C | -0.4 | ? | -1.7 | 99.2* | 72.8 | 28.9 | 106.4*
COCC#Cc1ccc2c(c1)O[C@@H](CN(C)CC1CCCC1)[C@H](C)CN([C@@H](C)CO)S2(=O)=O | -0.2 | 106.3* | -1.5 | 95.8* | 45.5 | 20.5 | 104.3*
C[C@H](CO)N1C[C@H](C)[C@@H](CN(C)Cc2ccccc2)OCCCC[C@H](C)Oc2ccc(NC(=O)NC3CCCCC3)cc2C1=O | · | ? | -0.8 | ? | 53.6 | 14.5 | 47.9*
Cc1cc(=O)[nH]c(SCC(=O)Nc2cc([N+](=O)[O-])ccc2C)n1 | 0.8 | · | · | · | · | · | ·
CC(Sc1nc(N)cc(N)n1)C(=O)Nc1ccc(Cl)cc1 (configuration not stated) | -0.2 | · | · | · | · | · | ·
COc1ccc(NC(=O)Nc2ccc3c(c2)C(=O)N([C@H](C)CO)C[C@@H](C)[C@H](CN(C)S(=O)(=O)c2ccc(OC)cc2)OCCCC[C@H](C)O3)cc1 | -0.5 | -14.2 | -0.3 | · | · | · | ·
C[C@H]1CN([C@@H](C)CO)S(=O)(=O)c2ccc(C#Cc3ccccn3)cc2O[C@H]1CN(C)Cc1cccc(F)c1 | -4.2 | 125.2* | 1.8 | 108.5* | 82.7 | -10.1 | -13.3
N#C[C@@H]1N[C@H](CO)[C@@H]1c1ccc(C#CC2CCCC2)cc1 | · | 34.2 | 1.5 | · | · | · | ·
COc1cc(-c2nnc(SCC(=O)c3ccccc3)n2-c2ccccc2)cc(OC)c1OC | 0.1 | · | · | · | · | · | ·
Cc1ccc(S(=O)(=O)Nc2ccc3c(c2)C(=O)N([C@H](C)CO)C[C@H](C)[C@@H](CN(C)S(=O)(=O)c2ccc(C)cc2)OCCCC[C@@H](C)O3)cc1 | · | 42.9 | 0.0 | · | · | · | ·
CCS(=O)(=O)N1CCCCN2[C@H](C1)[C@@H](c1ccc(C#Cc3ccccc3OC)cc1)[C@@H]2CO | · | 86.1 | -3.9 | · | · | · | ·
O=C(CSc1nc2ccc([N+](=O)[O-])cc2s1)Nc1cc(Cl)cc(Cl)c1 | -0.2 | · | · | · | · | · | ·
C[C@H]1CN([C@@H](C)CO)C(=O)c2cc(NS(=O)(=O)c3ccccc3)ccc2O[C@H]1CN(C)Cc1ccc(C(F)(F)F)cc1 | -0.3 | ? | 0.2 | 106.3* | 61.6 | 16.3 | 8.3
C[C@H](CO)N1C[C@H](C)[C@H](CN(C)Cc2ccc(C(=O)Nc3ccccc3N)cc2)Oc2c(NC(=O)C3CC3)cccc2C1=O | · | 97.8* | -0.1 | 106.2* | 93.7 | 0.8 | 43.1*
O=C(CN(C1CCCCC1)S(=O)(=O)c1ccc(Cl)cc1)Nc1ccccc1F | -0.4 | · | · | · | · | · | ·
CCc1c(C)sc(NC(=S)NCc2cc(C)n(C)n2)c1C(=O)OC | -1.6 | · | · | · | · | · | ·
SMILES | IDH1 mut inh | T cruzi growth-1 | KDM4C inh | T cruzi growth-2 | T cruzi growth-3 | 3T3 cytotox | 3T3 cytotox 2
COc1ccccc1-c1ccc2c(c1)O[C@H](CN(C)S(=O)(=O)c1ccc(F)cc1)[C@@H](C)CN([C@@H](C)CO)S2(=O)=O | 0.0 | 103.2* | -0.2 | 100.6* | 59.2 | 23.6 | 48.1*
COc1ccc(NC(=O)CN2CCN(S(=O)(=O)c3ccc(F)cc3)CC2)cc1 | -0.6 | · | · | · | · | · | ·
CCCNC(=O)N(C)C[C@H]1Oc2cc(-c3cccnc3)ccc2S(=O)(=O)N([C@H](C)CO)C[C@H]1C | -0.1 | -4.1 | 0.9 | · | · | · | ·
Cc1cc(C)c(C#N)c(SCC(O)CSc2ccc(Cl)cc2)n1 (configuration not stated) | 0.2 | · | · | · | · | · | ·
C[C@@H]1CN([C@H](C)CO)C(=O)c2cc(NS(=O)(=O)c3cccs3)ccc2O[C@@H](C)CCCCO[C@H]1CN(C)S(=O)(=O)c1ccc(Cl)cc1 | -0.6 | · | -0.5 | · | · | · | ·
CCn1c(SCC(=O)c2ccc(F)cc2)nnc1-c1cccnc1 | 0.7 | · | · | · | · | · | ·
O=C(c1ccccc1)N1CC[C@@H]2[C@@H](CO)Nc3ccc(C#Cc4ccccc4F)cc3[C@@H]21 | · | 101.5* | 0.7 | 106.1* | 70.9 | -5.0 | 95.8*
Cc1ccccc1/C=N/NC(=O)CCCCCC(=O)O | 0.6 | · | · | · | · | · | ·
C[C@@H]1CCCCO[C@H](CN(C)C(=O)Nc2ccc3c(c2)OCO3)[C@H](C)CN([C@H](C)CO)C(=O)c2cc(NC(=O)Nc3ccc(F)cc3)ccc2O1 | 1.5 | 101.9* | -2.2 | 99.9* | 64.0 | -9.6 | -3.7
COc1cccc(NC(=O)N(C)C[C@H]2Oc3ncc(C#Cc4ccccc4)cc3C(=O)N([C@H](C)CO)C[C@@H]2C)c1 | 0.2 | 110.4* | · | 108.4* | 88.0 | ? | 27.6*
OC1[C@H](O)CO[C@@H](OC[C@H]2O[C@@H](OC/C=C/c3ccccc3)[C@H](O)[C@@H](O)[C@@H]2O)[C@H]1O (some centres not stated) | -0.4 | · | · | · | · | · | ·
COc1cccc2cc(-c3nnc(SCC(=O)Nc4sc5c(c4C#N)CCCC5)n3C)oc12 | 0.4 | · | · | · | · | · | ·
C[C@H]1CN([C@@H](C)CO)S(=O)(=O)c2ccc(C#CCN(C)C)cc2O[C@@H]1CN(C)S(=O)(=O)c1cccc(F)c1 | 0.3 | · | 3.5 | · | · | · | ·
O=C(Nc1cc(F)ccc1F)N1CCCCN2[C@H](CO)[C@H](c3ccc(-c4ccncc4)cc3)[C@H]2C1 | · | 100.5* | -0.7 | 111.2* | 80.5 | 7.4 | 18.7
C[C@H]1CN([C@@H](C)CO)S(=O)(=O)c2ccc(Br)cc2O[C@H]1CN(C)S(=O)(=O)c1ccccc1F | · | 73.5 | 1.4 | · | · | · | ·
C/C=C/c1ccc([C@@H]2[C@@H](CO)N3CCCCN(C(=O)Nc4cc(F)ccc4F)C[C@@H]23)cc1 | · | 78.7 | -2.1 | · | · | · | ·
CN(C)C(=O)[C@@H]1[C@@H](CO)[C@@H]2Cn3c(ccc(-c4cccc(F)c4)c3=O)[C@H]1N2Cc1ccccc1 | · | 102.8* | 0.5 | 13.0 | 15.3 | -12.2 | 7.1
Cn1c(SCC(=O)n2c3c(c4ccccc42)CCCC3)nnc1-c1ccco1 | 0.1 | · | · | · | · | · | ·
